Measured values collected from several papers.
Each line is one published result; the experiments were not run side by side.
rep papain-like protease: Replicase polyprotein 1ab, papain-like protease (rep, Porcine epidemic diarrhea virus, UniProt P0C6Y4)
MAP2K2: Dual specificity mitogen-activated protein kinase kinase 2 (MAP2K2, Homo sapiens, UniProt P36507)
PTGS1: Prostaglandin G/H synthase 1 (PTGS1, Ovis aries, UniProt P05979)
IPMK: Inositol polyphosphate multikinase (IPMK, Homo sapiens, UniProt Q8NFU5)
ALDH3A1: Aldehyde dehydrogenase, dimeric NADP-preferring (ALDH3A1, Homo sapiens, UniProt P30838)
rep main protease: Replicase polyprotein 1ab, main protease (rep, Porcine epidemic diarrhea virus, UniProt P0C6Y4)

CC(=O)Oc1cccc(C(=O)NCc2cc(O)c(O)c(Br)c2)c1C
IC50 (rep papain-like protease; enzyme activity; inhibitor; FRET): 2.76 µM

NC(=O)c1nnn(Cc2cc(Cl)c(C(=O)c3ccc(Cl)cc3)c(Cl)c2)c1N
IC50 (D(1A) dopamine receptor (DRD1, Homo sapiens, UniProt P21728); cAMP; antagonist): 7.98 µM

O=C1Nc2ccc(I)cc2/C1=C/c1cc(Br)c(O)c(Br)c1
IC50 (Mitogen-activated protein kinase kinase kinase 20 (MAP3K20, Homo sapiens, UniProt Q9NYL2); enzyme activity; inhibitor): 1.13 µM

C=CC(=O)N1CCC([C@@H]2CCNc3c(C(N)=O)c(-c4ccc(Oc5ccccc5)cc4)nn32)CC1
IC50 (MAP2K2; enzyme activity; inhibitor): 0.133 µM

CC(=NNC(=O)c1cc(-c2ccccc2)n(-c2ccc(S(N)(=O)=O)cc2)n1)c1ccc(Br)cc1
IC50 (PTGS1; enzyme activity; inhibitor): 3.14 µM

COc1cc(NC(=O)c2cnn(-c3ccc([N+](=O)[O-])cc3)c2C(F)(F)F)cc(OC)c1
IC50 (PTGS1; enzyme activity; inhibitor): 1.74 µM

COc1cccc(CNc2nc(NC3CCN(Cc4ccccc4)CC3)c3nc[nH]c3n2)c1
IC50 (IPMK; enzyme activity; inhibitor): 2 µM

O=C(NCc1cc(O)c(O)c(Br)c1)c1ccccc1
IC50 (rep papain-like protease; enzyme activity; inhibitor; FRET): 12.7 µM

COc1cc(C=NNC(=O)c2cc(-c3ccccc3)n(-c3ccc(S(N)(=O)=O)cc3)n2)cc(OC)c1OC
IC50 (PTGS1; enzyme activity; inhibitor): 7.21 µM

O=C(NCc1cc(O)c(O)c(Br)c1)c1ccc(Cl)c(F)c1
IC50 (rep papain-like protease; enzyme activity; inhibitor; FRET): 7.22 µM

NS(=O)(=O)c1ccc(-n2nc(-c3nnc(S)o3)cc2-c2ccccc2)cc1
IC50 (PTGS1; enzyme activity; inhibitor): 7.78 µM

C=CC(=O)N1CCC(CNc2ncnc(N)c2-c2ccc(Oc3ccccc3)cc2)CC1
IC50 (MAP2K2; enzyme activity; inhibitor): > 5 µM

CC(C)N(CCC(=O)c1ccc2ccccc2c1)Cc1ccccc1
IC50 (ALDH3A1; enzyme activity; inhibitor; fluorescence): < 10 µM

COc1ccc(C(=O)NCc2cc(Br)c(OC)c(OC)c2)cc1
IC50 (rep main protease; enzyme activity; inhibitor; FRET): 5.19 µM

NS(=O)(=O)c1ccc(-n2nc(C(=O)NN3C(=O)c4ccccc4C3=O)cc2-c2ccccc2)cc1
IC50 (PTGS1; enzyme activity; inhibitor): 6.72 µM

COCCNc1nc(NCc2cccc(C(=O)Nc3ccc(OC)cc3)c2)nc2[nH]cnc12
IC50 (IPMK; enzyme activity; inhibitor): 63 µM

Cc1ccc(S(=O)(=O)[N](Nc2ccc([N+](=O)[O-])cc2[N+](=O)[O-])[Sn]([Cl])[Cl])cc1
IC50 (PTGS1; enzyme activity; inhibitor): 45.9 µM

COc1nc2ccc(Br)cc2cc1[C@@H](c1ccccc1)[C@@](O)(CCN(C)C)c1cccc2ccccc12
IC50 (ALDH3A1; enzyme activity; inhibitor; fluorescence): < 10 µM

O=C(NCc1cc(O)c(O)c(Br)c1)c1ccco1
IC50 (rep main protease; enzyme activity; inhibitor; FRET): 12.2 µM

NS(=O)(=O)c1ccc(-n2nc(C(=O)NN3C(=O)CCC3=O)cc2-c2ccccc2)cc1
IC50 (PTGS1; enzyme activity; inhibitor): 7.57 µM

O=C(NCc1cc(O)c(O)c(Br)c1)N1CCCC1
IC50 (rep main protease; enzyme activity; inhibitor; FRET): 2.88 µM

Nc1ncnc2c1ncn2[C@@H]1C(F)=C(CO)[C@@H](O)[C@H]1O
IC50 (Adenosylhomocysteinase (AHCY, Homo sapiens, UniProt P23526); enzyme activity; inhibitor): 0.15 µM

COc1ccc(N2CCN(Cc3cn4c(-c5ccc(Br)cc5)nnc4s3)CC2)cc1
IC50 (Aifm2 (Mus musculus, UniProt Q8BUE4, A354T/L360F); enzyme activity; inhibitor; absorbance): ~0.518 µM

C=C1CC/C=C(\C)CC[C@@H]2[C@@H]1CC2(C)C
IC50 (Transient receptor potential cation channel subfamily V member 1, non-phosphorylated (TRPV1, Homo sapiens, UniProt Q8NER1); ion current; patch clamp): 0.587 µM

O=C(NCc1cc(O)c(O)c(Br)c1)c1nccs1
IC50 (rep main protease; enzyme activity; inhibitor; FRET): 2.52 µM

NS(=O)(=O)c1ccc(-n2nc(C(=O)NN=Cc3ccccc3O)cc2-c2ccccc2)cc1
IC50 (PTGS1; enzyme activity; inhibitor): 3.91 µM

CCC(C(=O)NCc1cc(O)c(O)c(Br)c1)c1ccccc1 (stereo not shown)
IC50 (rep papain-like protease; enzyme activity; inhibitor; FRET): 10.6 µM

COCCNc1nc(NCc2cccc(C(=O)Oc3ccc(OC)cc3)c2)nc2[nH]cnc12
IC50 (IPMK; enzyme activity; inhibitor): 14 µM
